Data as given in ChEMBL document CHEMBL4842318, “A γ-lactam siderophore antibiotic effective against multidrug-resistant Pseudomonas aeruginosa, Klebsiella pneumoniae, and Acinetobacter spp” (Eur J Med Chem, 2021).
≈ marks a conversion by molar mass, not a printed value.

Columns and labels:
[1] = Inhibition of Acinetobacter sp. strain ATCC 27244 PBP3 expressed in Escherichia coli BL21 (DE3) assessed as reduction in fluorescence intensity using Bocillin-protein as fluorescent substrate by SDS PAGE analysis
Acinetobacter baumannii [2] = assay: Antibacterial activity against carbapenem resistant Acinetobacter baumannii isolate PR-384 assessed as bacterial growth inhibition by microdilution method; format: functional
Procedure, shortened: (§1)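 Broth microdilution in Chelex-treated, iron-depleted cation-adjusted Mueller-Hinton broth, following the protocol used for siderophore-containing antibiotics; inoculum lowered to 6 × 10^4 cfu/mL; MIC read as growth inhibition, in μg/mL.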

Acinetobacter baumannii [3] = assay: Antibacterial activity against carbapenem resistant Acinetobacter baumannii isolate PR-345 assessed as bacterial growth inhibition by microdilution method; format: functional; procedure, shortened: as §1
Acinetobacter baumannii [4] = assay: Antibacterial activity against carbapenem resistant Acinetobacter baumannii isolate PR-387 assessed as bacterial growth inhibition by microdilution method; format: functional; procedure, shortened: as §1
Acinetobacter baumannii [5] = assay: Antibacterial activity against carbapenem resistant Acinetobacter baumannii isolate PR-314 assessed as bacterial growth inhibition by microdilution method; format: functional; procedure, shortened: as §1
[6] = Antibacterial activity against carbapenem susceptible Acinetobacter nosocomialis isolate PR-362 assessed as bacterial growth inhibition by microdilution method; format: functional
Procedure, shortened: (§2)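 Broth microdilution MIC in iron-depleted (Chelex resin-treated) cation-adjusted Mueller-Hinton broth, following the protocol used for siderophore-containing antibiotics. Inoculum was lowered to 6 × 10^4 cfu/mL.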

Acinetobacter baumannii [7] = assay: Antibacterial activity against carbapenem resistant Acinetobacter baumannii isolate PR-423 assessed as bacterial growth inhibition by microdilution method; format: functional; procedure, shortened: as §1
Acinetobacter baumannii [8] = assay: Antibacterial activity against carbapenem susceptible Acinetobacter baumannii isolate PR-340 assessed as bacterial growth inhibition by microdilution method; format: functional; procedure, shortened: as §2
[9] = Antibacterial activity against carbapenem susceptible Acinetobacter nosocomialis isolate PR-412 assessed as bacterial growth inhibition by microdilution method; format: functional; procedure, shortened: as §2
Acinetobacter baumannii [10] = assay: Antibacterial activity against carbapenem resistant Acinetobacter baumannii isolate PR-326 assessed as bacterial growth inhibition by microdilution method; format: functional; procedure, shortened: as §1
[11] = Antibacterial activity against carbapenem susceptible Acinetobacter nosocomialis isolate PR-491 assessed as bacterial growth inhibition by microdilution method; format: functional; procedure, shortened: as §2
Acinetobacter baumannii [12] = assay: Antibacterial activity against carbapenem susceptible Acinetobacter baumannii isolate PR-464 assessed as bacterial growth inhibition by microdilution method; format: functional; procedure, shortened: as §2
Acinetobacter baumannii [13] = assay: Antibacterial activity against carbapenem resistant Acinetobacter baumannii isolate PR-380 assessed as bacterial growth inhibition by microdilution method; format: functional; procedure, shortened: as §1
Acinetobacter baumannii [14] = assay: Antibacterial activity against carbapenem resistant Acinetobacter baumannii isolate PR-319 assessed as bacterial growth inhibition by microdilution method; format: functional; procedure, shortened: as §1
Acinetobacter baumannii [15] = assay: Antibacterial activity against carbapenem resistant Acinetobacter baumannii isolate PR-342 assessed as bacterial growth inhibition by microdilution method; format: functional; procedure, shortened: as §1
Acinetobacter baumannii [16] = assay: Antibacterial activity against carbapenem resistant Acinetobacter baumannii isolate PR-482 assessed as bacterial growth inhibition by microdilution method; format: functional; procedure, shortened: as §1
Acinetobacter baumannii [17] = assay: Antibacterial activity against carbapenem susceptible Acinetobacter baumannii isolate PR-434 assessed as bacterial growth inhibition by microdilution method; format: functional; procedure, shortened: as §2
Acinetobacter baumannii [18] = assay: Antibacterial activity against carbapenem susceptible Acinetobacter baumannii isolate PR-452 assessed as bacterial growth inhibition by microdilution method; format: functional; procedure, shortened: as §2
Acinetobacter baumannii [19] = assay: Antibacterial activity against carbapenem resistant Acinetobacter baumannii isolate PR-325 assessed as bacterial growth inhibition by microdilution method; format: functional; procedure, shortened: as §1
Acinetobacter baumannii [20] = assay: Antibacterial activity against carbapenem resistant Acinetobacter baumannii isolate PR-459 assessed as bacterial growth inhibition by microdilution method; format: functional; procedure, shortened: as §1
Acinetobacter baumannii [21] = assay: Antibacterial activity against carbapenem resistant Acinetobacter baumannii isolate PR-401 assessed as bacterial growth inhibition by microdilution method; format: functional; procedure, shortened: as §1
Acinetobacter baumannii [22] = assay: Antibacterial activity against carbapenem resistant Acinetobacter baumannii isolate PR-399 assessed as bacterial growth inhibition by microdilution method; format: functional; procedure, shortened: as §1
Acinetobacter baumannii [23] = assay: Antibacterial activity against carbapenem resistant Acinetobacter baumannii isolate PR-351 assessed as bacterial growth inhibition by microdilution method; format: functional; procedure, shortened: as §1
[24] = Antibacterial activity against carbapenem susceptible Acinetobacter nosocomialis isolate PR-365 assessed as bacterial growth inhibition by microdilution method; format: functional; procedure, shortened: as §2
Acinetobacter baumannii [25] = assay: Antibacterial activity against 98 member subset of carbapenem resistant Acinetobacter baumannii assessed as assessed as inhibition of bacterial growth by microdilution method; format: functional; procedure, shortened: as §1
Acinetobacter baumannii [26] = assay: Antibacterial activity against panel of 198 clinical isolates Acinetobacter baumannii assessed as inhibition of bacterial growth by microdilution method; format: functional
Pseudomonas aeruginosa [27] = assay: Antibacterial activity against wild type Pseudomonas aeruginosa isolate PR-636 leucine at 533 residue assessed as inhibition of bacterial growth by microdilution method; format: functional; procedure, shortened: as §2
Pseudomonas aeruginosa [28] = assay: Antibacterial activity against wild type Pseudomonas aeruginosa isolate PR-651 leucine at 533 residue assessed as inhibition of bacterial growth by microdilution method; format: functional; procedure, shortened: as §2
Pseudomonas aeruginosa [29] = assay: Antibacterial activity against wild type Pseudomonas aeruginosa isolate PR-606 assessed as inhibition of bacterial growth by microdilution method; format: functional; procedure, shortened: as §2
Pseudomonas aeruginosa [30] = assay: Antibacterial activity against wild type Pseudomonas aeruginosa isolate PR-699 assessed as inhibition of bacterial growth by microdilution method; format: functional; procedure, shortened: as §2
Pseudomonas aeruginosa [31] = assay: Antibacterial activity against wild type Pseudomonas aeruginosa isolate PR-638 assessed as inhibition of bacterial growth by microdilution method; format: functional; procedure, shortened: as §2
Pseudomonas aeruginosa [32] = assay: Antibacterial activity against wild type Pseudomonas aeruginosa isolate PR-604 assessed as inhibition of bacterial growth by microdilution method; format: functional; procedure, shortened: as §2
Pseudomonas aeruginosa [33] = assay: Antibacterial activity against wild type Pseudomonas aeruginosa isolate PR-548 assessed as inhibition of bacterial growth by microdilution method; format: functional; procedure, shortened: as §2
Pseudomonas aeruginosa [34] = assay: Antibacterial activity against Pseudomonas aeruginosa isolate PR-627 leucine at 533 residue assessed as inhibition of bacterial growth by microdilution method; format: functional; procedure, shortened: as §1
Pseudomonas aeruginosa [35] = assay: Antibacterial activity against wild type Pseudomonas aeruginosa isolate PR-672 assessed as inhibition of bacterial growth by microdilution method; format: functional; procedure, shortened: as §2
Pseudomonas aeruginosa [36] = assay: Antibacterial activity against wild type Pseudomonas aeruginosa isolate PR-635 assessed as inhibition of bacterial growth by microdilution method; format: functional; procedure, shortened: as §2
Pseudomonas aeruginosa [37] = assay: Antibacterial activity against wild type Pseudomonas aeruginosa isolate PR-676 assessed as inhibition of bacterial growth by microdilution method; format: functional; procedure, shortened: as §2
Pseudomonas aeruginosa [38] = assay: Antibacterial activity against wild type Pseudomonas aeruginosa isolate PR-567 assessed as inhibition of bacterial growth by microdilution method; format: functional; procedure, shortened: as §2
Pseudomonas aeruginosa [39] = assay: Antibacterial activity against wild type Pseudomonas aeruginosa isolate PR-673 leucine at 533 residue assessed as inhibition of bacterial growth by microdilution method; format: functional; procedure, shortened: as §2
Pseudomonas aeruginosa [40] = assay: Antibacterial activity against wild type Pseudomonas aeruginosa isolate PR-677 assessed as inhibition of bacterial growth by microdilution method; format: functional; procedure, shortened: as §2
Pseudomonas aeruginosa [41] = assay: Antibacterial activity against wild type Pseudomonas aeruginosa isolate PR-680 leucine at 533 residue assessed as inhibition of bacterial growth by microdilution method; format: functional; procedure, shortened: as §2
Pseudomonas aeruginosa [42] = assay: Antibacterial activity against wild type Pseudomonas aeruginosa isolate PR-503 assessed as inhibition of bacterial growth by microdilution method; format: functional; procedure, shortened: as §2
Pseudomonas aeruginosa [43] = assay: Antibacterial activity against wild type Pseudomonas aeruginosa isolate PR-688 leucine at 533 residue assessed as inhibition of bacterial growth by microdilution method; format: functional; procedure, shortened: as §2
Pseudomonas aeruginosa [44] = assay: Antibacterial activity against wild type Pseudomonas aeruginosa isolate PR-545 assessed as inhibition of bacterial growth by microdilution method; format: functional; procedure, shortened: as §2
Pseudomonas aeruginosa [45] = assay: Antibacterial activity against wild type Pseudomonas aeruginosa isolate PR-668 leucine at 533 residue assessed as inhibition of bacterial growth by microdilution method; format: functional; procedure, shortened: as §2
Pseudomonas aeruginosa [46] = assay: Antibacterial activity against Pseudomonas aeruginosa isolate PR-564 leucine at 533 residue assessed as inhibition of bacterial growth by microdilution method; format: functional; procedure, shortened: as §1
Pseudomonas aeruginosa [47] = assay: Antibacterial activity against Pseudomonas aeruginosa AR-BANK#0229; format: functional; procedure, shortened: as §1

SMILES: C[C@@H](O)[C@H]1C(=O)N2C(C(=O)O)=C(S[C@@H]3CN[C@H](CNS(N)(=O)=O)C3)[C@H](C)[C@H]12 [DORIPENEM]
- IC50 [1]: 2300 nM

SMILES: CC1(C)[C@H](C(=O)O)N2C(=O)C[C@H]2S1(=O)=O [SULBACTAM]
- MIC (Acinetobacter baumannii [2]): 16 µg/mL
- MIC (Acinetobacter baumannii [3]): 16 µg/mL
- MIC (Acinetobacter baumannii [4]): 16 µg/mL
- MIC (Acinetobacter baumannii [5]): 16 µg/mL
- MIC [6]: 1 µg/mL
- MIC (Acinetobacter baumannii [7]): 16 µg/mL
- MIC (Acinetobacter baumannii [8]): 4 µg/mL
- MIC [9]: 2 µg/mL
- MIC (Acinetobacter baumannii [10]): 2 µg/mL
- MIC [11]: 2 µg/mL
- MIC (Acinetobacter baumannii [12]): 1 µg/mL
- MIC (Acinetobacter baumannii [13]): 16 µg/mL
- MIC (Acinetobacter baumannii [14]): > 32 µg/mL
- MIC (Acinetobacter baumannii [15]): > 32 µg/mL
- MIC (Acinetobacter baumannii [16]): 32 µg/mL
- MIC (Acinetobacter baumannii [17]): 8 µg/mL
- MIC (Acinetobacter baumannii [18]): 1 µg/mL
- MIC (Acinetobacter baumannii [19]): 32 µg/mL
- MIC (Acinetobacter baumannii [20]): 32 µg/mL
- MIC (Acinetobacter baumannii [21]): 16 µg/mL
- MIC (Acinetobacter baumannii [22]): 16 µg/mL
- MIC (Acinetobacter baumannii [23]): 16 µg/mL
- MIC [24]: 1 µg/mL

SMILES: CC(C)(O/N=C(\C(=O)N[C@@H]1C(=O)N2C(C(=O)[O-])=C(C[n+]3ccccc3)CS[C@H]12)c1csc(N)n1)C(=O)O [CEFTAZIDIME]
- MIC50 (Acinetobacter baumannii [25]): > 64 µg/mL
- MIC90 (Acinetobacter baumannii [25]): > 64 µg/mL
- MIC50 (Acinetobacter baumannii [26]): 64 µg/mL (≈ 117 µM)
- MIC90 (Acinetobacter baumannii [26]): > 64 µg/mL

SMILES: CC(C)(O/N=C(\C(=O)N[C@H]1CN2CC(C(=O)NCCN3C(=O)c4cc(O)c(O)cc4C3=O)=C(C(=O)O)N2C1=O)c1csc(N)n1)C(=O)O (stereo in doubt)
- MIC (Pseudomonas aeruginosa [27]): > 16 µg/mL
- MIC (Pseudomonas aeruginosa [28]): > 16 µg/mL
- MIC (Pseudomonas aeruginosa [29]): 16 µg/mL (≈ 23.3 µM)
- MIC (Pseudomonas aeruginosa [30]): > 16 µg/mL
- MIC (Pseudomonas aeruginosa [31]): > 16 µg/mL
- MIC (Pseudomonas aeruginosa [32]): ≤ 0.25 µg/mL
- MIC (Pseudomonas aeruginosa [33]): ≤ 0.25 µg/mL
- MIC (Pseudomonas aeruginosa [34]): > 16 µg/mL
- MIC (Pseudomonas aeruginosa [35]): ≤ 0.25 µg/mL
- MIC (Pseudomonas aeruginosa [36]): 16 µg/mL (≈ 23.3 µM)
- MIC (Pseudomonas aeruginosa [37]): 16 µg/mL (≈ 23.3 µM)
- MIC (Pseudomonas aeruginosa [38]): ≤ 0.25 µg/mL
- MIC (Pseudomonas aeruginosa [39]): > 16 µg/mL
- MIC (Pseudomonas aeruginosa [40]): 16 µg/mL (≈ 23.3 µM)
- MIC (Pseudomonas aeruginosa [41]): > 16 µg/mL
- MIC (Pseudomonas aeruginosa [42]): 16 µg/mL (≈ 23.3 µM)
- MIC (Pseudomonas aeruginosa [43]): > 16 µg/mL
- MIC (Pseudomonas aeruginosa [44]): ≤ 0.25 µg/mL
- MIC (Pseudomonas aeruginosa [45]): > 16 µg/mL
- MIC (Pseudomonas aeruginosa [46]): > 16 µg/mL
- MIC (Pseudomonas aeruginosa [47]): 0.25 µg/mL (≈ 0.364 µM)

SMILES: C[C@H]1[C@H](NC(=O)/C(=N\OC(C)(C)C(=O)O)c2csc(N)n2)C(=O)N1S(=O)(=O)O [AZTREONAM]
- MIC50 (Acinetobacter baumannii [25]): > 32 µg/mL
- MIC90 (Acinetobacter baumannii [25]): > 32 µg/mL

SMILES: C[C@@H](O)[C@H]1C(=O)N2C(C(=O)O)=C(S[C@@H]3CN[C@H](C(=O)N(C)C)C3)[C@H](C)[C@H]12 [MEROPENEM]
- MIC90 (Acinetobacter baumannii [25]): > 64 µg/mL
- MIC50 (Acinetobacter baumannii [26]): 8 µg/mL (≈ 20.9 µM)
- MIC90 (Acinetobacter baumannii [26]): > 64 µg/mL
